This is one part of a sample in which hits are shown more often than they occur.
UCH37 inh: human UCH37 deubiquitinating enzyme inhibition | Q9Y5K5 | purified proteasome/UCH37, Ub-AMC cleavage fluorescence | actives 0.33% (n = 330,000) | inhibition, % (concentration not given with the values) | AID 588478;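 active means mean inhibition over replicate wells above about 20%, limit read from the data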;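 further: 0% = compound-free wells with enzyme and 100% = wells lacking proteasome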
Target sequence (Q9Y5K5 whole entry, looked up): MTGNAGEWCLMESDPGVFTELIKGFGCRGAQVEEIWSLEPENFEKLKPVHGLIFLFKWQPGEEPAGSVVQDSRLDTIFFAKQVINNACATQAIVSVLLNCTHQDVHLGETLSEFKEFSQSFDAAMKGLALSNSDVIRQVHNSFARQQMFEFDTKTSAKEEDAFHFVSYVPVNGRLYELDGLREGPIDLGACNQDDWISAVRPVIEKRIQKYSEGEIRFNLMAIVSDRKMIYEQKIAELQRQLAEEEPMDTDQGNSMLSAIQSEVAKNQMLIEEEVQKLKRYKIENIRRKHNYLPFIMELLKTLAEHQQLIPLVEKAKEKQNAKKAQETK
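Material: Human UCH37 enzyme supplied as purified proteasome complex | Schedule: 30 min compound-proteasome preincubation then 25 min substrate reaction, room temperature | Detection: AMC fluorescence from Ub-AMC cleavage, excitation 355 nm, emission 460 nm | Benchmarks: Wells without proteasome as full block, compound-free enzyme plus substrate as uninhibited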
CHOP UPR activ: activators of apoptotic arm of unfolded protein response (CHOP). CHO-CHOP luciferase reporter, UPR activation, luminescence; percent of tunicamycin response over DMSO baseline. activation, % at 10 µM. actives 0.34% (n = 330,000). AID 449763;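 active means at 10 µM dose, activation of 40% or more, normalized to positive control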;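 further: 100% = tunicamycin at 10 µg/mL and 0% = DMSO alone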
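Material: CHO-CHOP cells, stable luciferase reporter of PERK-eIF2a-CHOP signalling; quantity: 500 reporter cells seeded per well; buffer or medium: F12 medium containing 10% fetal bovine serum; compound: one dose, 10 µM in 0.5% DMSO; incubation: 6 h compound treatment, 37 °C; measured by: Steady-Glo luciferase luminescence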
UPR XBP1 act: adaptive UPR (XBP1) activation; CHO-XBP1 luciferase reporter, IRE1-XBP1 UPR activation, luminescence; percent of tunicamycin response, DMSO as zero; activation, % at 20 µM; actives 0.33% (n = 330,000); AID 463104;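 active means versus positive control, 20 µM dose yields 30% or more activation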;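 further: 100% = tunicamycin at 10 µg/mL and 0% = DMSO only wells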
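assay system = CHO-XBP1 luciferase reporter cells | amount = 1000 cells/well | buffer or medium = F12 plus 10% FBS | compound dosing = single point, 20 µM final compound, 1% DMSO | incubation = 16-18 h cell attachment at 37 °C, then 6 h compound exposure | detection = Steady-Glo luminescence read | controls = tunicamycin 10 µg/mL and vehicle-only wells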
Fh CTSL1 inh: counter-screen for PFM18AAP inhibitors: inhibitors of F. hepatica cathepsin L1; inhibition, % at 5.96 µM; recombinant F. hepatica cathepsin L1, Z-Leu-Arg-MCA fluorescence; AID 1906; actives 0.49% (n = 300,000);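 active means inhibition above the mean of all tested compounds plus 3 SD, set per screening campaign, cut at about 17% in these data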;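 further: 0% = plate median of test compound wells and 100% = 1 µM Z-Phe-Ala-diazomethylketone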
CHOP inh: inhibitors of CHOP induction in ER stress response; CHO-K1 CHOP-promoter luciferase, tunicamycin-induced, 15-18 h; inhibition, % at 10 µM; actives 3.8% (n = 220,000); AID 2732;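 active means compounds that reduced the stress-induced luciferase reporter signal by more than about 70% of percent inhibition, limit read from the data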;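 further: 0% = tunicamycin plus vehicle and 100% = wells without tunicamycin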
UPR CHOP confirm: confirmation of apoptotic unfolded protein response (CHOP) activators; shares compounds with CHOP UPR activ; CHO-CHOP cells, CHOP-luciferase reporter luminescence; percent of tunicamycin response, DMSO as zero; activation, % at 10 µM; actives 64% (n = 1,000); AID 463112; in the data active means activation above about 33%;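 further: 0% = DMSO wells and 100% = tunicamycin 10 µg/mL wells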
Starred values were filed as active, the others as inactive; i = inactive; . = not tested or not shown.

SMILES | UCH37 inh | CHOP UPR activ | UPR XBP1 act | Fh CTSL1 inh | CHOP inh | UPR CHOP confirm
COCC(=O)Nc1ncc(S(=O)(=O)c2ccc([N+](=O)[O-])cc2)s1 | 2.5 | 1.4 | -0.5 | -0.5 | -9.3 | .
C[C@H]1CN(C2CCCCC2)C(=O)[C@@H]1CC(=O)NCc1ccccc1 | 0.0 | -1.1 | 0.0 | -8.8 | . | .
Cc1ccc(-n2nc(C)c(C=Nn3c(C)n[nH]c3=S)c2Cl)cc1 | 4.6 | . | . | . | . | .
O=C(C[n+]1cccc(C=NO)c1)N1CCCCCC1 | 1.3 | . | . | . | . | .
O=[N+]([O-])c1cc(Cl)ccc1Sc1cccc2cccnc12 | 4.7 | 0.4 | 3.3 | -1.2 | 50.6 | .
N#Cc1ccccc1Cn1cc(/C=C/[N+](=O)[O-])c2ccccc21 | 2.2 | 85.4* | 1.1 | -3.2 | -20.4 | 5.2
COc1ccc2c(c1)c(/C=N/Nc1nc3ccccc3[nH]1)c(C)n2C | . | 286.5* | 6.5 | 2.7 | -54.1 | 3.2
COc1ccccc1NC(=O)c1cc2ccccc2oc1=NO | 5.2 | . | . | . | . | .
CC(=O)OCCCNc1cc(Sc2ccc(C)cc2)c2nonc2c1[N+](=O)[O-] | 12.7 | 149.4* | -5.7 | 4.2 | 109.3* | -10.6
C[C@@H](NC(=O)c1coc(=O)c(Br)c1)c1ccccc1 | 9.1 | 115.1* | -9.4 | 4.9 | 35.9 | 96.8*
O=C1C(c2ccccc2)=[N+]([O-])c2ccccc21 | -16.7 | 66.5* | 15.7 | 31.0* | . | 29.4
O=C(CCCN1C(=O)S/C(=C\C=C\c2ccccc2)C1=O)Nc1ccc(O)cc1 | 3.2 | 63.9* | 10.8 | 6.1 | . | 1.9
O=C(NN=Cc1cccn1-c1ccc([N+](=O)[O-])cc1)c1cccnc1 | 11.7 | . | . | . | . | .
c1ccc(N2CCN(c3nc(-c4ccccn4)nc4ccccc34)CC2)cc1 | 1.7 | 96.7* | 16.9 | 5.7 | -23.9 | 21.4
CC1CCN(c2nnc(-c3ccccc3)c3ccccc23)CC1 | 3.4 | 1.2 | -2.1 | 4.3 | 11.8 | .
Cc1c(CCO)c(=O)n2c([nH]c3ccccc32)c1C#N | i | -1.7 | -5.1 | 6.0 | . | .
CCOc1ccc2nc(SC3CC(=O)N(c4ccc(OC)cc4)C3=O)sc2c1 (stereo unspecified) | 4.8 | 45.4* | -7.1 | 1.1 | 30.8 | 24.2
O=C1C(=O)c2c(C(=O)c3ccccc3)coc2-c2ccccc21 | 9.5 | 47.7* | 23.3 | -4.0 | 52.5 | 29.6
CCOc1ccc(C=NNc2ccc(S(=O)(=O)Nc3ccccc3C(=O)O)cc2[N+](=O)[O-])cc1 | 17.1 | -0.2 | 1.6 | . | . | .
COc1cc(/C=C2\CC/C(=C\c3cc(OC)c(OC)c(OC)c3)C2=O)cc(OC)c1OC | . | 0.2 | -1.6 | 0.1 | 14.8 | .
Cc1ccc(O)c(CP(=O)(c2ccccc2)c2ccccc2)c1 | 5.0 | 0.6 | -2.1 | -0.5 | -22.2 | .
Fc1ccc(CNc2nc(-c3ccco3)cc(C(F)(F)F)n2)cc1 | -12.6 | 3.5 | 0.6 | 2.5 | 10.9 | .
COc1ccc(C2=Nn3c(nnc3-c3ccccc3Cl)SC2)cc1OCC1CC1 | 4.8 | -0.2 | 11.6 | . | . | .
CC(=NNC(=O)CNC(=O)COc1ccccc1)c1ccc(Cl)cc1 | 2.0 | . | . | . | . | .
CC(=O)c1cccc(NC(=O)CSc2ncc(C(=O)Nc3ccccc3)c(=O)n2C)c1 | -81.6 | 298.9* | -3.7 | -0.8 | . | 459.5*
SMILES | UCH37 inh | CHOP UPR activ | UPR XBP1 act | Fh CTSL1 inh | CHOP inh | UPR CHOP confirm
Cc1[nH]c2ccccc2c1C=NNc1cccc(C(=O)O)c1 | -2.3 | . | . | . | . | .
CCOC(=O)c1ccc(NC2=CC(=O)C(=O)c3ccccc32)cc1 | 4.8 | 65.0* | 9.2 | 1.4 | 16.8 | 8.6
O=C(/C=C/c1ccc([N+](=O)[O-])cc1)/C=C/c1ccco1 | . | 56.6* | -2.1 | 2.8 | . | 108.4*
O=C(O)COc1ccccc1C=NNC(=O)CSc1nc2ccccc2c(=O)n1-c1ccccc1 | 1.3 | . | . | . | . | .
CCCC(=O)NC(NC(=S)Nc1ccc(S(N)(=O)=O)cc1)C(Cl)(Cl)Cl (stereo unspecified) | -2.0 | 0.7 | 1.6 | -3.1 | -4.3 | .
CC1=C/C(=N\OC(=O)/C=C/c2ccccc2)C(C)=CC1=O | . | 106.6* | -4.6 | -4.8 | 3.5 | 41.4*
COC(=O)c1cc(=O)n(Cc2ccco2)c(=Nc2ccc(F)c(Cl)c2)s1 | 3.8 | 54.6* | 6.6 | -3.5 | 29.1 | 54.0*
COc1ccc(/C=C/c2ccc3cccc(O)c3n2)c(OC)c1OC | -1.2 | 135.3* | 11.4 | 3.1 | . | 31.1
CC(=O)N(\C=C/C=C/C=C1\Sc2ccccc2C1=O)c1ccccc1 | 5.2 | 63.9* | 9.2 | 0.4 | 45.4 | 35.1*
CC(C)Sc1nnc(CNC(=O)C23CC4CC(CC(C4)C2)C3)n1Cc1ccccc1 | 5.3 | 0.1 | 0.4 | -0.8 | 14.7 | .
O=C(Nc1nc(-c2ccccn2)cs1)c1cc(Cl)ccc1[N+](=O)[O-] | 2.7 | 65.7* | -1.1 | 2.1 | 18.8 | 166.7*
O=C(O)/C=C/C(=O)c1ccc2c(c1)CCc1ccccc1-2 | 0.1 | 126.0* | 0.9 | -3.3 | . | 7.1
O=C(Nc1ccc(O)c2c(=O)cc(-c3cccc(Cl)c3)oc12)c1ccccc1Cl | 1.7 | 52.3* | 15.5 | -3.4 | 51.3 | 46.3*
COc1cc(S(=O)(=O)N2CCC(c3nc4ccccc4s3)CC2)ccc1S(=O)(=O)N1CC(C)CC(C)C1 (stereo unspecified) | 1.0 | 209.2* | 6.9 | 5.2 | -17.0 | -1.6
CCCS(=O)(=O)c1c(S(=O)(=O)CCC)c2c(N)cccn2c1C(=O)c1ccc(OC)cc1 | 0.6 | 55.0* | -4.0 | 2.8 | -11.5 | 0.4
CCOc1cnn(-c2cc(Oc3ccc(C)cc3)ncn2)c(=O)c1Cl | 2.9 | 1.0 | 0.4 | -0.3 | 44.8 | .
CCOc1cccc2cc(-c3csc(NC(=O)CCC(=O)N4CCC(C)CC4)n3)c(=O)oc12 | i | 95.2* | 36.7* | -1.5 | 86.3* | 16.3
COC(=O)c1ccc(NC(=O)Nc2ccc(F)cc2)cc1 | -3.9 | 2.4 | 4.5 | 0.5 | 39.5 | .
O=C(CCS(=O)(=O)c1ccccc1)N(CCCN1CCOCC1)c1nc2ccc(F)cc2s1 | . | 56.5* | -7.3 | 0.8 | . | 21.1
CCOc1ccc(S(=O)(=O)NN=C2CC(c3ccccc3)Oc3ccccc32)cc1 (stereo unspecified) | 4.6 | . | . | . | . | .
Oc1ccc(-c2csc(-c3ccccc3)n2)cc1O | 1.3 | 143.5* | 13.2 | -0.3 | -92.3 | 52.5*
COc1cc(C=NNC(=S)NCCN2CCOCC2)cc(OC)c1OC | 8.7 | . | . | . | . | .
COc1ccc(OC)c(N=Cc2c(O)c3ccccc3oc2=O)c1 | 1.2 | 133.9* | 219.5* | -0.6 | . | 113.6*
Cc1cc(N2CCC(C)CC2)nc(-n2nc(C)cc2C)n1 | 1.0 | 86.5* | 3.0 | 1.3 | -181.5 | 13.8
CC(=NN1C(=O)c2ccccc2NC1c1ccccc1)c1ccccc1O (stereo unspecified) | 4.3 | . | . | . | . | .
